According to ChEMBL document CHEMBL4038302, “Fibroblast Activation Protein α Activated Tripeptide Bufadienolide Antitumor Prodrug with Reduced Cardiotoxicity” (J Med Chem, 2017):
Activity calls are given as the source filed them. The rule behind the calls is not given here.

Experiments:
[1] = Cytotoxicity in BMSC (unknown origin) assessed as cell viability at 1000 nmol/L after 72 hrs by MTT assay; assay type: cell-based; details: unidentified, 1 µM
[2] = tested on: MDA-MB-231; test: Induction of apoptosis in human MDA-MB-231 cells xenografted in BALB/C nude mouse at 4 umol/kg, iv administered starting on day 5 measured after day 22 by tunnel assay relative to control; assay type: functional; details: in the assay text read “12 umol/kg” for “4 umol/kg”
In short: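 Paraffin tumour sections from dosed xenograft mice stained by in situ cell death detection (TUNEL), examined blind to treatment. Percentage of apoptotic cells quantified by image analysis. Mean ± SEM, n = 6, versus the 5% HS15 control.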

[3] = (§1) In vivo prodrug activation in tumor of BALB/C nude mouse xenografted with human MDA-MB-231 cells assessed as FAP-alpha mediated (S)-((3S,5R,8R,9S,10S,11S,13R,14S,17R)-11,14-dihydroxy-10,13-dimethyl-12-oxo-17-(2-oxo-2H-pyran-5-yl)hexadecahydro-1H-cyclopenta[a]phenanthren-3-yl) 2-amino-3-(1H-indol-3-yl)propanoate formation at 40 umol/L by LC-MS/MS analysis; design: species or system Neoplasm
In short: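 Tumour and heart tissue weighed and homogenized on ice in PBS, pH 7.4, then incubated with prodrug at 40 μmol/L. Bufalin at 2 μmol/L added as internal standard; reaction stopped with acetonitrile and spun at 18 000g for 30 min. Active form quantified by LC-MS/MS against a standard curve of 0.625–40 μmol/L; mean ± SEM of three samples.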

[4] = as §1, with “Ratio of invivo” for “In vivo”, “formation in absence of talabostat to FAP-alpha mediated (S)-((3S,5R,8R,9S,10S,11S,13R,14S,17R)-11,14-dihydroxy-10,13-dimethyl-12-oxo-17-(2-oxo-2H-pyran-5-yl)hexadecahydro-1H-cyclopenta[a]phenanthren-3-yl) 2-amino-3-(1H-indol-3-yl)propanoate formation in presence of talabostat” for “formation”; design: species or system Neoplasm
[5] = tested on: Mus musculus; test: Nephrotoxicity in BALB/C nude mouse xenografted with human MDA-MB-231 cells at 12 umol/kg, iv administered starting on day 5 measured after day 22 by hematoxylin-eosin staining-based assay; assay type: toxicity, organism-based; details: in vivo
In short: (§2)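 Tissues from dosed xenograft mice fixed for 24 h and paraffin-embedded. Sections of 5 μm, H&E stained; heart, liver, spleen, lung, kidney and femur examined by a pathologist blind to treatment.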

[6] = tested on: Mus musculus; test: Hepatotoxicity in BALB/C nude mouse xenografted with human MDA-MB-231 cells at 12 umol/kg, iv administered starting on day 5 measured after day 22 by hematoxylin-eosin staining-based assay; assay type: toxicity, organism-based; details: in vivo; in short: as §2
[7] = tested on: Mus musculus; test: Toxicity in BALB/C nude mouse xenografted with human MDA-MB-231 cells assessed as histopathologic change in lungh at 12 umol/kg, iv administered starting on day 5 measured after day 22 by hematoxylin-eosin staining-based assay; assay type: organism-based; details: in vivo; in short: as §2
[8] = tested on: MDA-MB-435; test: Antiproliferative activity against wild type human MDA-MB-435 cells expressing FAP-alpha incubated for 48 hrs by MTT assay; assay type: functional, cell-based; details: MDA-MB-435, 48 h
In short: (§3)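 Cells grown in DMEM with 10% FBS and 1% penicillin-streptomycin at 37 °C, 5% CO2; 10% heat-inactivated FBS used during cytotoxicity testing to exclude serum FAP activity. Viability read by MTT; IC50 as mean ± SEM of at least three independent experiments. Transfected lines were made from MDA-MB-231 with human FAPα plasmid or empty pCMV6-Entry vector and checked by Western blot at 48 h.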

[9] = tested on: MCF7; test: Antiproliferative activity against FAP-alpha deficient human MCF7 cells incubated for 48 hrs by MTT assay; assay type: functional, cell-based; details: MCF7, 48 h; in short: as §3
[10] = tested on: MDA-MB-231; test: Antiproliferative activity against FAP-alpha deficient human MDA-MB-231 cells incubated for 48 hrs by MTT assay; assay type: functional, cell-based; details: MDA-MB-231, 48 h; in short: as §3
[11] = tested on: MDA-MB-231; test: Antiproliferative activity against human MDA-MB-231 cells transfected with pCMV6 incubated for 48 hrs by MTT assay; assay type: functional, cell-based; details: MDA-MB-231, 48 h; in short: as §3
[12] = tested on: MDA-MB-231; test: Antitumor activity against human MDA-MB-231 cells xenografted in BALB/C nude mouse at 4 umol/kg, iv administered starting on day 5 measured after day 22 by Ki67 staining-based assay relative to control; assay type: functional
In short: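 Female BALB/C nude mice, MDA-MB-231 cells (1 × 10^7) injected subcutaneously in Matrigel–PBS 1:1. Daily iv dosing in 5% HS15 vehicle from day 5. Tumours fixed and paraffin-embedded, 5 μm sections, anti-Ki67 IHC, read blind by a pathologist. Proliferative index by image analysis, n = 6. Compared with 5% HS15 control by one-way ANOVA and Tukey's test.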

[13] = tested on: Mus musculus; test: Cardiotoxicity in BALB/C nude mouse xenografted with human MDA-MB-231 cells assessed as change in interventricular septal systole dimension at 12 umol/kg, iv administered starting on day 5 measured after day 22 by echocardiography; assay type: toxicity, organism-based; details: in vivo
In short: (§4)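 Same MDA-MB-231 xenograft mice, given daily iv doses in 5% HS15 from day 5. After 22 days of dosing, transthoracic echocardiography with a 21 MHz transducer under 1.5% isoflurane, supine. M-mode images taken from the parasternal short-axis view at the papillary muscle; IVSd, IVSs, LVIDd and LVIDs derived, n = 6.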

[14] = tested on: Mus musculus; test: Cardiotoxicity in BALB/C nude mouse xenografted with human MDA-MB-231 cells assessed as change in interventricular septal diastole dimension at 12 umol/kg, iv administered starting on day 5 measured after day 22 by echocardiography; assay type: toxicity, organism-based; details: in vivo; in short: as §4
[15] = tested on: Mus musculus; test: Cardiotoxicity in BALB/C nude mouse xenografted with human MDA-MB-231 cells assessed as change in left ventricular internal diastole dimension at 12 umol/kg, iv administered starting on day 5 measured after day 22 by echocardiography; assay type: toxicity, organism-based; details: in vivo; in short: as §4
[16] = tested on: Mus musculus; test: Cardiotoxicity in BALB/C nude mouse xenografted with human MDA-MB-231 cells assessed as cytoplasmic vacuolization at 12 umol/kg, iv administered starting on day 5 measured after day 22 by hematoxylin-eosin staining-based assay; assay type: toxicity, organism-based; details: in vivo; in short: as §2
[17] = tested on: Mus musculus; test: Cardiotoxicity in BALB/C nude mouse xenografted with human MDA-MB-231 cells assessed as change in LDH level at 12 umol/kg, iv administered starting on day 5 measured after day 22; assay type: toxicity, organism-based; details: in vivo
In short: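 Serum from xenograft mice given daily iv doses in 5% HS15: blood taken by cardiac puncture before sacrifice and spun at 3000 rpm for 20 min at 4 °C. D-LDH activity measured with a colorimetric kit. Mean ± SEM, n = 6; one-way ANOVA with Tukey's test against the 5% HS15 control.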

[18] = tested on: Mus musculus; test: Acute toxicity in Kunming mouse assessed as mortality at 12 umol/kg, iv after 8 hrs post dose; assay type: organism-based; details: in vivo
[19] = Safety index, ratio of test compound LD50 to arenobufagin LD50 for Kunming mouse; assay type: ADME; details: in vivo
In short: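 LD50 from single-dose iv acute toxicity in Kunming mice (five dose levels per compound, n = 10 per group, 14-day observation), calculated by Bliss method; ratio taken against arenobufagin LD50.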

[20] = tested on: MDA-MB-231; test: Antitumor activity against human MDA-MB-231 cells xenografted in BALB/C nude mouse assessed as decrease in tumor weight at 4 umol/kg, iv administered starting on day 5 measured after day 22; assay type: functional, organism-based
In short: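 Female BALB/C mice inoculated subcutaneously in the back with 1 × 10^7 MDA-MB-231 cells in Matrigel–PBS (1:1). From day 5, daily iv dosing in 5% Solutol-HS15 vehicle, with a vehicle control group. Tumours measured by caliper every 2 days (v = 0.5 × a × b²); tumour weight as mean ± SEM, n = 6, one-way ANOVA with Tukey's test.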

With `C[C@]12CC[C@H](OC(=O)[C@H](Cc3c[nH]c4ccccc34)NC(=O)[C@@H]3CCCN3C(=O)CNC(=O)OCc3ccccc3)C[C@H]1CC[C@@H]1[C@@H]2[C@H](O)C(=O)[C@]2(C)[C@@H](c3ccc(=O)oc3)CC[C@]12O` the Activity [1] was “Non-Toxic”, the “fold change (FC)” value [2] was 5 and the Drug metabolism [3] was 19.82 µmol/L. For the same molecule, the Ratio [4] was 20, the Activity [5] was “Non-Toxic” and the Activity [6] was “Non-Toxic”. For the same molecule, the Activity [7] was “Non-Toxic”, the IC50 [8] was 10.6 nM and the IC50 [9] was 11.6 nM. For the same molecule, the IC50 [10] was 27 nM, the IC50 [11] was 24 nM and the Activity [12] was 45 - 50%. For the same molecule, the Activity [13] was “Non-Toxic”, the Activity [14] was “Non-Toxic” and the Activity [15] was “Non-Toxic”. The Activity [16] was “Non-Toxic”, the Activity [17] was “Non-Toxic” and the Activity [18] was “Non-Toxic”. For the same molecule, the selectivity ratio [19] was 6.5 and the Activity [20] was “Active”.
